Values belong to the compound of their own block, whether it stands above or below them.
Experiments:
BJ = assay: Cytotoxicity against human BJ cells after 72 hrs by MTT assay; format: ADME, cell-based
Nicotiana tabacum [1] = assay: Cytokinin activity in tobacco callus assessed as stimulation of callus growth at 100 uM relative to 6-benzylaminopurine; format: functional
Outline: (§1)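 Compounds dissolved in DMSO, diluted with water to 5 × 10^-2 M stock, then diluted in medium to 10^-8 to 10^-4 M. Final DMSO ≤0.2%; solvent control 0.2% DMSO. Readout was cytokinin-dependent tobacco callus growth. Activity is expressed relative to 10^-6 M BAP (=100%) at each compound's optimal concentration. Five replicates per concentration; whole test run at least twice.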

Amaranthus = assay: Cytokinin activity in cotyledons assessed as dark induction of betacyanin synthesis at 100 uM relative to 6-benzylaminopurine; format: functional
Triticum aestivum = assay: Cytokinin activity in wheat leaf assessed as stimulation of retention of chlorophyll in excised leaves at 0.1 mM relative to 6-benzylaminopurine; format: functional
K562 = assay: Cytotoxicity against human K562 cells after 72 hrs by Calcein AM assay; format: ADME, cell-based; details: K562, 72 h
MCF7 = assay: Cytotoxicity against human MCF7 cells after 72 hrs by Calcein AM assay; format: ADME, cell-based; details: MCF7, 72 h
Nicotiana tabacum [2] = assay: Cytokinin activity in tobacco callus assessed as stimulation of callus growth at 1 uM relative to 6-benzylaminopurine; format: functional
Nicotiana tabacum [3] = assay: Cytokinin activity in tobacco callus assessed as stimulation of callus growth at 10 uM relative to 6-benzylaminopurine; format: functional; outline: as §1
[4] = Stability assessed as compound peak area at pH 7 after 1 hr by HPLC-PDA method; format: physicochemical; details: read-out: Stability
Outline: (§2)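 10^-2 M methanol solution diluted to 10^-4 M in McIlvaine buffer at pH 3, 4, 5, 6 or 7, then incubated at 25 °C. Direct injection onto reversed-phase C18 after 1 h and again after 24 h. Methanol/15 mM formic acid (pH 4, ammonium) gradient at 0.3 mL/min, PDA at 270 nm. Parent and released free base (m-topolin) reported as peak area %.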

[5] = Stability assessed as compound peak area at pH 6 after 1 hr by HPLC-PDA method; format: physicochemical; details: read-out: Stability; outline: as §2
[6] = Stability assessed as compound peak area at pH 5 after 1 hr by HPLC-PDA method; format: physicochemical; details: read-out: Stability; outline: as §2
[7] = Stability assessed as compound peak area at pH 4 after 1 hr by HPLC-PDA method; format: physicochemical; details: read-out: Stability; outline: as §2
[8] = Stability assessed as compound peak area at pH 3 after 1 hr by HPLC-PDA method; format: physicochemical; details: read-out: Stability; outline: as §2
[9] = Stability assessed as compound peak area at pH 7 after 24 hrs by HPLC-PDA method; format: physicochemical; details: read-out: Stability; outline: as §2
[10] = Stability assessed as compound peak area at pH 6 after 24 hrs by HPLC-PDA method; format: physicochemical; details: read-out: Stability; outline: as §2
[11] = Stability assessed as compound peak area at pH 5 after 24 hrs by HPLC-PDA method; format: physicochemical; details: read-out: Stability; outline: as §2
[12] = Stability assessed as compound peak area at pH 4 after 24 hrs by HPLC-PDA method; format: physicochemical; details: read-out: Stability; outline: as §2
[13] = Stability assessed as compound peak area at pH 3 after 24 hrs by HPLC-PDA method; format: physicochemical; details: read-out: Stability; outline: as §2
[14] = Stability assessed as free base release at pH 7 after 1 hr by HPLC-PDA method; format: physicochemical; details: pH 7, 1 h; outline: as §2
[15] = Stability assessed as free base release at pH 6 after 1 hr by HPLC-PDA method; format: physicochemical; details: pH 6, 1 h; outline: as §2
[16] = Stability assessed as free base release at pH 5 after 1 hr by HPLC-PDA method; format: physicochemical; details: pH 5, 1 h; outline: as §2
[17] = Stability assessed as free base release at pH 4 after 1 hr by HPLC-PDA method; format: physicochemical; details: pH 4, 1 h; outline: as §2
[18] = Stability assessed as free base release at pH 3 after 1 hr by HPLC-PDA method; format: physicochemical; details: pH 3, 1 h; outline: as §2
[19] = Stability assessed as free base release at pH 7 after 24 hr by HPLC-PDA method; format: physicochemical; details: pH 7, 24 h; outline: as §2
[20] = Stability assessed as free base release at pH 6 after 24 hr by HPLC-PDA method; format: physicochemical; details: pH 6, 24 h; outline: as §2
[21] = Stability assessed as free base release at pH 5 after 24 hr by HPLC-PDA method; format: physicochemical; details: pH 5, 24 h; outline: as §2
[22] = Stability assessed as free base release at pH 4 after 24 hr by HPLC-PDA method; format: physicochemical; details: pH 4, 24 h; outline: as §2
[23] = Stability assessed as free base release at pH 3 after 24 hr by HPLC-PDA method; format: physicochemical; details: pH 3, 24 h; outline: as §2

Structure (SMILES): COc1cc(OC)c(OC)cc1CNc1ncnc2c1ncn2C1CCCO1 (stereo not drawn)
IC50 (BJ): > 100 µM | Activity (Nicotiana tabacum [1]): 14% | Activity (Amaranthus): 14% | Activity (Triticum aestivum): 9% | IC50 (K562): > 100 µM | IC50 (MCF7): > 100 µM

Structure (SMILES): COc1cccc(CNc2ncnc3c2ncn3C2CCCCO2)c1O (stereo not drawn)
IC50 (BJ): > 100 µM | Activity (Nicotiana tabacum [1]): 12% | Activity (Amaranthus): 18% | IC50 (K562): > 100 µM | IC50 (MCF7): > 100 µM

Structure (SMILES): COc1cc(CNc2ncnc3c2ncn3C2CCCCO2)cc(OC)c1 (stereo not drawn)
IC50 (BJ): > 100 µM | Activity (Amaranthus): 9% | Activity (Triticum aestivum): 7% | IC50 (K562): > 100 µM | IC50 (MCF7): > 100 µM

Structure (SMILES): COc1cccc(CNc2ncnc3c2ncn3C2CCCO2)c1 (stereo not drawn)
IC50 (BJ): > 100 µM | Activity (Nicotiana tabacum [2]): 96% | Activity (Amaranthus): 123% | Activity (Triticum aestivum): 82% | IC50 (K562): > 100 µM | IC50 (MCF7): > 100 µM

Structure (SMILES): Oc1cccc(CNc2ncnc3c2ncn3C2CCCCO2)c1O (stereo not drawn)
IC50 (BJ): 63.3 µM | Activity (Nicotiana tabacum [1]): 3.2% | Activity (Amaranthus): 8% | IC50 (K562): 92 µM | IC50 (MCF7): > 100 µM

Structure (SMILES): COc1ccc(OC)c(CNc2ncnc3c2ncn3C2CCCCO2)c1 (stereo not drawn)
IC50 (BJ): > 100 µM | Activity (Nicotiana tabacum [3]): 42% | Activity (Amaranthus): 28% | Activity (Triticum aestivum): 19% | IC50 (K562): 16.5 µM | IC50 (MCF7): 25.4 µM

Structure (SMILES): COc1ccc(OC)c(CNc2ncnc3c2ncn3C2CCCO2)c1 (stereo not drawn)
IC50 (BJ): > 50 µM | Activity (Nicotiana tabacum [3]): 61% | Activity (Amaranthus): 41% | Activity (Triticum aestivum): 41% | IC50 (K562): > 50 µM | IC50 (MCF7): > 50 µM

Structure (SMILES): c1ccc(CNc2ncnc3c2ncn3C2CCCO2)cc1 (stereo not drawn)
IC50 (BJ): > 100 µM | Activity (Nicotiana tabacum [2]): 95% | Activity (Amaranthus): 109% | Activity (Triticum aestivum): 107% | IC50 (K562): > 100 µM | IC50 (MCF7): > 100 µM

Structure (SMILES): Oc1cc(O)cc(CNc2ncnc3c2ncn3C2CCCCO2)c1 (stereo not drawn)
IC50 (BJ): > 100 µM | Activity (Nicotiana tabacum [3]): 36% | Activity (Amaranthus): 33% | Activity (Triticum aestivum): 15% | IC50 (K562): > 100 µM | IC50 (MCF7): > 100 µM

Structure (SMILES): COc1ccc(CNc2ncnc3c2ncn3C2CCCCO2)cc1OC (stereo not drawn)
IC50 (BJ): > 100 µM | Activity (Amaranthus): 8% | Activity (Triticum aestivum): 8% | IC50 (K562): > 100 µM | IC50 (MCF7): > 100 µM

Structure (SMILES): COc1cc(OC)c(CNc2ncnc3c2ncn3C2CCCCO2)c(OC)c1 (stereo not drawn)
IC50 (BJ): > 50 µM | Activity (Nicotiana tabacum [1]): 2% | Activity (Amaranthus): 14% | Activity (Triticum aestivum): 3% | IC50 (K562): > 50 µM | IC50 (MCF7): > 50 µM

Structure (SMILES): COc1cc(CNc2ncnc3c2ncn3C2CCCO2)ccc1O (stereo not drawn)
IC50 (BJ): > 100 µM | Activity (Nicotiana tabacum [1]): 13% | Activity (Amaranthus): 17% | Activity (Triticum aestivum): 4% | IC50 (K562): > 100 µM | IC50 (MCF7): > 100 µM

Structure (SMILES): COc1ccc(CNc2ncnc3c2ncn3C2CCCO2)cc1 (stereo not drawn)
IC50 (BJ): > 100 µM | Activity (Nicotiana tabacum [2]): 7% | Activity (Amaranthus): 25% | Activity (Triticum aestivum): 16% | IC50 (K562): > 100 µM | IC50 (MCF7): > 100 µM

Structure (SMILES): COc1cc(CNc2ncnc3c2ncn3C2CCCO2)cc(OC)c1 (stereo not drawn)
IC50 (BJ): > 100 µM | Activity (Nicotiana tabacum [1]): 14% | Activity (Amaranthus): 18% | Activity (Triticum aestivum): 8% | IC50 (K562): > 100 µM | IC50 (MCF7): > 100 µM

Structure (SMILES): COc1cc(CNc2ncnc3c2ncn3C2CCCCO2)ccc1O (stereo not drawn)
IC50 (BJ): > 100 µM | Activity (Nicotiana tabacum [1]): 8.7% | Activity (Amaranthus): 26% | Activity (Triticum aestivum): 7% | IC50 (K562): > 100 µM | IC50 (MCF7): > 100 µM

Structure (SMILES): Oc1ccc(CNc2ncnc3c2ncn3C2CCCCO2)cc1 (stereo not drawn)
IC50 (BJ): > 100 µM | Activity (Nicotiana tabacum [3]): 20% | Activity (Amaranthus): 34% | Activity (Triticum aestivum): 4% | IC50 (K562): > 100 µM | IC50 (MCF7): > 100 µM

remaining at 1 h [4]: 99.7% | remaining at 1 h [5]: 99.6% | remaining at 1 h [6]: 99.5% | remaining at 1 h [7]: 97.2% | remaining at 1 h [8]: 63.8% | remaining at 24 h [9]: 99.7% | remaining at 24 h [10]: 99.4% | remaining at 24 h [11]: 90.8% | remaining at 24 h [12]: 37.5% | remaining at 24 h [13]: 0.3% | Activity [14]: 0.3% | Activity [15]: 0.4% | Activity [16]: 0.5% | Activity [17]: 2.8% | Activity [18]: 36.2% | Activity [19]: 0.3% | Activity [20]: 0.6% | Activity [21]: 9.2% | Activity [22]: 62.5% | Activity [23]: 99.7%
Structure (SMILES): Oc1cccc(CNc2ncnc3c2ncn3C2CCCO2)c1 (stereo not drawn)
IC50 (BJ): > 100 µM | Activity (Nicotiana tabacum [2]): 87% | Activity (Amaranthus): 82% | Activity (Triticum aestivum): 131% | IC50 (K562): > 100 µM | IC50 (MCF7): > 100 µM
